ChEMBL document CHEMBL1142606, “Antibiotic bisanthraquinones produced by a streptomycete isolated from a cyanobacterium associated with Ecteinascidia turbinata” (J Nat Prod, 2006)

Legend:
[1] = Cytotoxicity against human HCT 116 cells; assay type: functional, cell-based
Enterococcus faecalis = experiment: Antibacterial activity against vancomycin-resistant Enterococcus faecalis ATCC 51299 after 18 hrs by broth dilution assay; assay type: functional, organism-based; conditions: ATCC 51299, 18 h
Procedure, shortened: (§1)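 Broth dilution; MRSA ATCC 43300 in trypticase soy medium, VRE ATCC 51299 in brain heart infusion medium. Cultures grown 14 h on rotary shaker at 38 °C, diluted to A600 0.04-0.06, then further 10-fold, dispensed to microtiter wells. Compounds tested in dilution series, ten replicates each; growth read as A600 after 18 h; IC50 reported.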

Staphylococcus aureus = experiment: Antibacterial activity against methicillin-resistant Staphylococcus aureus ATCC 43300 after 18 hrs by broth dilution assay; assay type: functional, organism-based; conditions: ATCC 43300, 18 h; procedure, shortened: as §1

CC1=CC(O)=C2C(=O)c3c(O)cccc3[C@@]34Oc5c(ccc6c5C(=O)c5c(O)cc(C)cc5C6=O)C23[C@@H]1[C@H](C)O4 (stereo partly specified)
IC50 [1]: 6.6 µM
IC50 (Enterococcus faecalis): 130 µM
IC50 (Staphylococcus aureus): 31 µM

Cc1cc(O)c2c(c1)C(=O)c1ccc3c(c1C2=O)O[C@@]12O[C@@H](C)[C@H]4C31C(=C(O)C[C@@]4(C)O)C(=O)c1c(O)cccc12 (stereo partly specified)
IC50 [1]: 3.3 µM
IC50 (Enterococcus faecalis): 2 µM
IC50 (Staphylococcus aureus): 0.15 µM

Cc1cc(O)c2c(c1)C(=O)c1ccc3c(c1C2=O)O[C@@]12O[C@@H](C)[C@@]4(O)C31C(=C(O)C[C@@]4(C)O)C(=O)c1c(O)cccc12 (stereo partly specified)
IC50 [1]: 5.6 µM
IC50 (Enterococcus faecalis): 12 µM
IC50 (Staphylococcus aureus): 0.36 µM

CN(C)[C@@H]1C(O)=C(C(N)=O)C(=O)[C@@]2(O)C(O)=C3C(=O)c4c(O)cccc4[C@@](C)(O)[C@H]3C[C@@H]12 [TETRACYCLINE]
IC50 (Enterococcus faecalis): 0.7 µg/mL
IC50 (Staphylococcus aureus): 0.2 µg/mL
